In brackets after ≈: the same amount, converted by molar mass. Activity calls are given as the source filed them. No cut-off for these calls is given here.
Experiments:
[1] = system: Trichophyton mentagrophytes; assay: Antifungal activity against Trichophyton mentagrophytes 445 after 120 hrs by broth microdilution method; format: functional; conditions: Trichophyton mentagrophytes, 445, 120 h
How it was run: (§1)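 Filamentous dermatophyte tested by broth microdilution in RPMI 1640 with glutamine, fluconazole as reference. Value expressed as IC50 relative to growth control. Read at 72 and 120 h.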

[2] = system: Mycobacterium tuberculosis; assay: Antimycobacterial activity against Mycobacterium tuberculosis H37Rv My 331/88 after 21 days; format: functional; conditions: H37Rv My 331/88, 504 h
How it was run: (§2)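 Micromethod MIC in Šula's semisynthetic medium at 37 °C. Compounds added in DMSO at 1000 down to 0.032 µmol/L. Isoniazid standard in sterile water at 0.5–250 µmol/L. Inocula: H37Rv 10^3, M. avium 10^5, M. kansasii 10^4. Read at 14 and 21 d, plus 7 d for M. kansasii.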

Lichtheimia corymbifera [3] = assay: Antifungal activity against Absidia corymbifera 272 after 24 hrs by broth microdilution method; format: functional; conditions: Lichtheimia corymbifera, 272, 24 h
How it was run: (§3)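 Broth microdilution in RPMI 1640 with glutamine, fluconazole as reference. For yeasts, MIC is ≥80% growth reduction (IC80) versus control. For filamentous fungi, the value is expressed as IC50. Readings at 24 and 48 h.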

[4] = system: Mycobacterium tuberculosis; assay: Antimycobacterial activity against Mycobacterium tuberculosis H37Rv My 331/88 after 14 days; format: functional; conditions: H37Rv My 331/88, 336 h; how it was run: as §2
Mycobacterium kansasii [5] = assay: Antimycobacterial activity against Mycobacterium kansasii My 235/80 after 7 days; format: functional; conditions: My 235/80, 168 h; how it was run: as §2
Mycobacterium kansasii [6] = assay: Antimycobacterial activity against Mycobacterium kansasii My 235/80 after 14 days; format: functional; conditions: My 235/80, 336 h; how it was run: as §2
Mycobacterium kansasii [7] = assay: Antimycobacterial activity against Mycobacterium kansasii 6509/96 after 14 days; format: functional; conditions: 6509/96, 336 h; how it was run: as §2
Staphylococcus aureus [8] = assay: Antibacterial activity against methicillin-resistant Staphylococcus aureus H 5996/08 after 24 hrs by broth microdilution method; format: functional; conditions: H 5996/08, 24 h
How it was run: (§4)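 Broth microdilution in Mueller–Hinton broth, compounds dissolved in DMSO, tested over a dilution series from 500 downward. MIC taken as ≥95% growth reduction (IC95) versus drug-free control. Benzylpenicillin comparator. Readings at 24 and 48 h.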

Trichosporon asahii [9] = assay: Antifungal activity against Trichosporon asahii 1188 after 24 hrs by broth microdilution method; format: functional; conditions: Trichosporon asahii, 1188, 24 h; how it was run: as §3
Candida tropicalis = assay: Antifungal activity against Candida tropicalis 156 at 500 micromol/L after 24 to 48 hrs by broth microdilution method; format: functional, organism-based; how it was run: as §3
Candida albicans [10] = assay: Antifungal activity against Candida albicans ATCC 44859 after 24 hrs by broth microdilution method; format: functional; conditions: ATCC 44859, 24 h; how it was run: as §3
HepG2 = assay: Cytotoxicity against human HepG2 cells after 24 hrs by CellTiter assay; format: cell-based; conditions: HepG2, 24 h
How it was run: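 HepG2 cells (passage 27–33) in MEM with 10% FBS, L-glutamine and NEAA, seeded at 1×10^4 per well. Treated next day with compounds at 0.1–100 µM (or 0.1–25 µmol/L), triplicates, <1% DMSO, for 24 h at 37 °C, 5% CO2. MTS reagent added for 2 h, absorbance read at 490 nm. IC50 taken against untreated (100%) and 10% DMSO (0%) controls.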

Mycobacterium avium [11] = assay: Antimycobacterial activity against isoniazid, rifampicin, ethambutol and ofloxacin-resistant Mycobacterium avium My 330/88 after 14 days; format: functional; conditions: My 330/88, 336 h; how it was run: as §2
Mycobacterium kansasii [12] = assay: Antimycobacterial activity against Mycobacterium kansasii My 235/80 after 21 days; format: functional; conditions: My 235/80, 504 h; how it was run: as §2
Klebsiella pneumoniae [13] = assay: Antibacterial activity against Klebsiella pneumoniae D 11750/08 at 500 micromol/L after 24 to 48 hrs by broth microdilution method; format: functional, organism-based; how it was run: as §4
Klebsiella pneumoniae [14] = assay: Antibacterial activity against ESBL-positive Klebsiella pneumoniae J 14368/08 at 500 micromol/L after 24 to 48 hrs by broth microdilution method; format: functional, organism-based; how it was run: as §4
[15] = system: Trichophyton mentagrophytes; assay: Antifungal activity against Trichophyton mentagrophytes 445 after 72 hrs by broth microdilution method; format: functional; conditions: Trichophyton mentagrophytes, 445, 72 h; how it was run: as §1
Aspergillus fumigatus [16] = assay: Antifungal activity against Aspergillus fumigatus 231 after 24 hrs by broth microdilution method; format: functional; conditions: Aspergillus fumigatus, 231, 24 h; how it was run: as §3
Staphylococcus aureus [17] = assay: Antibacterial activity against methicillin-resistant Staphylococcus aureus H 5996/08 after 48 hrs by broth microdilution method; format: functional; conditions: H 5996/08, 48 h; how it was run: as §4
Pichia kudriavzevii [18] = assay: Antifungal activity against Candida krusei E28 after 24 hrs by broth microdilution method; format: functional; conditions: E28, 24 h; how it was run: as §3
Lichtheimia corymbifera [19] = assay: Antifungal activity against Absidia corymbifera 272 after 48 hrs by broth microdilution method; format: functional; conditions: Lichtheimia corymbifera, 272, 48 h; how it was run: as §3
Escherichia coli = assay: Antibacterial activity against Escherichia coli CCM 4517 at 500 micromol/L after 24 to 48 hrs by broth microdilution method; format: functional, organism-based; how it was run: as §4
Nakaseomyces glabratus = assay: Antifungal activity against Candida glabrata 20/I at 500 micromol/L after 24 to 48 hrs by broth microdilution method; format: functional, organism-based; how it was run: as §3
Mycobacterium avium [20] = assay: Antimycobacterial activity against isoniazid, rifampicin, ethambutol and ofloxacin-resistant Mycobacterium avium My 330/88 after 21 days; format: functional; conditions: My 330/88, 504 h; how it was run: as §2
Mycobacterium kansasii [21] = assay: Antimycobacterial activity against Mycobacterium kansasii 6509/96 after 7 days; format: functional; conditions: 6509/96, 168 h; how it was run: as §2
Pichia kudriavzevii [22] = assay: Antifungal activity against Candida krusei E28 after 48 hrs by broth microdilution method; format: functional; conditions: E28, 48 h; how it was run: as §3
[23] = system: Staphylococcus epidermidis; assay: Antibacterial activity against Staphylococcus epidermidis H 6966/08 after 48 hrs by broth microdilution method; format: functional; conditions: H 6966/08, 48 h; how it was run: as §4
Aspergillus fumigatus [24] = assay: Antifungal activity against Aspergillus fumigatus 231 after 48 hrs by broth microdilution method; format: functional; conditions: Aspergillus fumigatus, 231, 48 h; how it was run: as §3
Trichosporon asahii [25] = assay: Antifungal activity against Trichosporon asahii 1188 after 48 hrs by broth microdilution method; format: functional; conditions: Trichosporon asahii, 1188, 48 h; how it was run: as §3
Staphylococcus aureus [26] = assay: Antibacterial activity against Staphylococcus aureus CCM 4516/08 after 48 hrs by broth microdilution method; format: functional; conditions: CCM 4516/08, 48 h; how it was run: as §4
Pseudomonas aeruginosa = assay: Antibacterial activity against Pseudomonas aeruginosa CCM 1961 at 500 micromol/L after 24 to 48 hrs by broth microdilution method; format: functional, organism-based; how it was run: as §4
[27] = system: Staphylococcus epidermidis; assay: Antibacterial activity against Staphylococcus epidermidis H 6966/08 after 24 hrs by broth microdilution method; format: functional; conditions: H 6966/08, 24 h; how it was run: as §4
Staphylococcus aureus [28] = assay: Antibacterial activity against Staphylococcus aureus CCM 4516/08 after 24 hrs by broth microdilution method; format: functional; conditions: CCM 4516/08, 24 h; how it was run: as §4
Enterococcus sp. = assay: Antibacterial activity against Enterococcus sp. J 14365/08 at 500 micromol/L after 24 to 48 hrs by broth microdilution method; format: functional, organism-based; how it was run: as §4
Mycobacterium kansasii [29] = assay: Antimycobacterial activity against Mycobacterium kansasii 6509/96 after 21 days; format: functional; conditions: 6509/96, 504 h; how it was run: as §2
Candida albicans [30] = assay: Antifungal activity against Candida albicans ATCC 44859 after 48 hrs by broth microdilution method; format: functional; conditions: ATCC 44859, 48 h; how it was run: as §3

CCOP(=O)(OCC)Oc1cc(Cl)ccc1C(=O)Nc1ccc(C(F)(F)F)cc1
MIC50 [1]: 250 µM (≈ 113 µg/mL) | MIC [2]: 1 µM (≈ 0.452 µg/mL) | MIC50 (Lichtheimia corymbifera [3]): > 500 µM | MIC [4]: 1 µM (≈ 0.452 µg/mL) | MIC (Mycobacterium kansasii [5]): 0.5 µM (≈ 0.226 µg/mL) | MIC (Mycobacterium kansasii [6]): 1 µM (≈ 0.452 µg/mL) | MIC (Mycobacterium kansasii [7]): 2 µM (≈ 0.904 µg/mL) | MIC95 (Staphylococcus aureus [8]): 62.5 µM (≈ 28.2 µg/mL) | MIC80 (Trichosporon asahii [9]): > 500 µM | Activity (Candida tropicalis): inactive | MIC80 (Candida albicans [10]): > 500 µM | IC50 (HepG2): 2.51 µM | MIC (Mycobacterium avium [11]): 4 µM (≈ 1.81 µg/mL) | MIC (Mycobacterium kansasii [12]): 1 µM (≈ 0.452 µg/mL) | Activity (Klebsiella pneumoniae [13]): inactive | Activity (Klebsiella pneumoniae [14]): inactive | MIC50 [15]: 250 µM (≈ 113 µg/mL) | MIC50 (Aspergillus fumigatus [16]): > 500 µM | MIC95 (Staphylococcus aureus [17]): 62.5 µM (≈ 28.2 µg/mL) | MIC80 (Pichia kudriavzevii [18]): > 500 µM | MIC50 (Lichtheimia corymbifera [19]): > 500 µM | Activity (Escherichia coli): inactive | Activity (Nakaseomyces glabratus): inactive | MIC (Mycobacterium avium [20]): 4 µM (≈ 1.81 µg/mL) | MIC (Mycobacterium kansasii [21]): 1 µM (≈ 0.452 µg/mL) | MIC80 (Pichia kudriavzevii [22]): > 500 µM | MIC95 [23]: 31.2 µM (≈ 14.1 µg/mL) | MIC50 (Aspergillus fumigatus [24]): > 500 µM | MIC80 (Trichosporon asahii [25]): > 500 µM | MIC95 (Staphylococcus aureus [26]): 31.2 µM (≈ 14.1 µg/mL) | Activity (Pseudomonas aeruginosa): inactive | MIC95 [27]: 31.2 µM (≈ 14.1 µg/mL) | MIC95 (Staphylococcus aureus [28]): 31.2 µM (≈ 14.1 µg/mL) | Activity (Enterococcus sp.): inactive | MIC (Mycobacterium kansasii [29]): 2 µM (≈ 0.904 µg/mL) | MIC80 (Candida albicans [30]): > 500 µM

CCOP(=O)(OCC)Oc1ccc(Br)cc1C(=O)Nc1ccc(Cl)cc1
MIC50 [1]: > 500 µM | MIC [2]: 4 µM (≈ 1.85 µg/mL) | MIC50 (Lichtheimia corymbifera [3]): > 500 µM | MIC [4]: 2 µM (≈ 0.925 µg/mL) | MIC (Mycobacterium kansasii [5]): 4 µM (≈ 1.85 µg/mL) | MIC (Mycobacterium kansasii [6]): 4 µM (≈ 1.85 µg/mL) | MIC (Mycobacterium kansasii [7]): 4 µM (≈ 1.85 µg/mL) | MIC95 (Staphylococcus aureus [8]): 500 µM (≈ 231 µg/mL) | MIC80 (Trichosporon asahii [9]): > 500 µM | Activity (Candida tropicalis): inactive | MIC80 (Candida albicans [10]): > 500 µM | IC50 (HepG2): 6.81 µM | MIC (Mycobacterium avium [11]): 8 µM (≈ 3.7 µg/mL) | MIC (Mycobacterium kansasii [12]): 8 µM (≈ 3.7 µg/mL) | Activity (Klebsiella pneumoniae [13]): inactive | Activity (Klebsiella pneumoniae [14]): inactive | MIC50 [15]: > 500 µM | MIC50 (Aspergillus fumigatus [16]): > 500 µM | MIC95 (Staphylococcus aureus [17]): > 500 µM | MIC80 (Pichia kudriavzevii [18]): > 500 µM | MIC50 (Lichtheimia corymbifera [19]): > 500 µM | Activity (Escherichia coli): inactive | Activity (Nakaseomyces glabratus): inactive | MIC (Mycobacterium avium [20]): 8 µM (≈ 3.7 µg/mL) | MIC (Mycobacterium kansasii [21]): 4 µM (≈ 1.85 µg/mL) | MIC80 (Pichia kudriavzevii [22]): > 500 µM | MIC95 [23]: > 500 µM | MIC50 (Aspergillus fumigatus [24]): > 500 µM | MIC80 (Trichosporon asahii [25]): > 500 µM | MIC95 (Staphylococcus aureus [26]): > 500 µM | Activity (Pseudomonas aeruginosa): inactive | MIC95 [27]: 500 µM (≈ 231 µg/mL) | MIC95 (Staphylococcus aureus [28]): 500 µM (≈ 231 µg/mL) | Activity (Enterococcus sp.): inactive | MIC (Mycobacterium kansasii [29]): 4 µM (≈ 1.85 µg/mL) | MIC80 (Candida albicans [30]): > 500 µM

— ChEMBL document CHEMBL3102784, “Salicylanilide diethyl phosphates: synthesis, antimicrobial activity and cytotoxicity” (Bioorg Med Chem, 2014)
